{"source": "ChEMBL document CHEMBL1151705", "about": "“Novel azalides derived from 16-membered macrolides. Part II: Isolation of the linear 9-formylcarboxylic acid and its sequential macrocyclization with an amino alcohol or an azidoamine” (2008)", "key": {"Haemophilus influenzae [1]": {"system": "Haemophilus influenzae", "test": "Antimicrobial activity against drug-susceptible Haemophilus influenzae 1 after 20 hrs by agar dilution method", "format": "functional", "outline": "(§1)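 Streptococci, H. influenzae and M. catarrhalis were precultured on blood agar plates. Suspensions of about 10⁶ CFU/ml were inoculated onto sensitivity disk agar supplemented with 5% horse blood and incubated at 37 °C for 20 h. MIC was read as the lowest drug concentration with no visible growth.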"}, "Haemophilus influenzae [2]": {"system": "Haemophilus influenzae", "test": "Antimicrobial activity against drug-susceptible Haemophilus influenzae 2 after 20 hrs by agar dilution method", "format": "functional", "outline": "as §1"}, "Streptococcus pyogenes [3]": {"system": "Streptococcus pyogenes", "test": "Antimicrobial activity against Streptococcus pyogenes 3 expressing mefA after 20 hrs by agar dilution method", "format": "functional", "outline": "as §1"}, "Staphylococcus aureus [4]": {"system": "Staphylococcus aureus", "test": "Antimicrobial activity against Staphylococcus aureus 4 constitutively expressing ermA after 20 hrs by agar dilution method", "format": "functional", "outline": "(§2)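 Agar dilution MIC. S. aureus seed culture was grown in sensitivity test broth. Cell suspension (about 10⁶ CFU/ml) was inoculated onto sensitivity disk agar with 5% horse blood and incubated at 37 °C for 20 h. MIC was the lowest drug concentration that prevented visible growth.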"}, "Streptococcus pneumoniae [5]": {"system": "Streptococcus pneumoniae", "test": "Antimicrobial activity against Streptococcus pneumoniae 7 expressing inducible ermB after 20 hrs by agar dilution method", "format": "functional", "outline": "as §1"}, "Streptococcus pneumoniae [6]": {"system": "Streptococcus pneumoniae", "test": "Antimicrobial activity against Streptococcus pneumoniae 10 expressing mefA after 20 hrs by agar dilution method", "format": "functional", "details": "Streptococcus pneumoniae, 20 h; read-out: MIC", "outline": "as §1"}, "Staphylococcus aureus [7]": {"system": "Staphylococcus aureus", "test": "Antimicrobial activity against Staphylococcus aureus 6 expressing inducible ermB after 20 hrs by agar dilution method", "format": "functional", "outline": "as §2"}, "Haemophilus influenzae [8]": {"system": "Haemophilus influenzae", "test": "Antimicrobial activity against drug-susceptible Haemophilus influenzae 4 after 20 hrs by agar dilution method", "format": "functional", "outline": "as §1"}, "Streptococcus pneumoniae [9]": {"system": "Streptococcus pneumoniae", "test": "Antimicrobial activity against Streptococcus pneumoniae 5 constitutively expressing ermB/mefA after 20 hrs by agar dilution method", "format": "functional", "details": "Streptococcus pneumoniae, 20 h; read-out: MIC", "outline": "as §1"}, "Moraxella catarrhalis [10]": {"system": "Moraxella catarrhalis", "test": "Antimicrobial activity against drug-susceptible Moraxella catarrhalis 1 after 20 hrs by agar dilution method", "format": "functional", "outline": "as §1"}, "Streptococcus pneumoniae [11]": {"system": "Streptococcus pneumoniae", "test": "Antimicrobial activity against drug-susceptible Streptococcus pneumoniae DP1 Type1 after 20 hrs by agar dilution method", "format": "functional", "outline": "as §1"}, "Staphylococcus aureus [12]": {"system": "Staphylococcus aureus", "test": "Antimicrobial activity against drug-susceptible Staphylococcus aureus 3 after 20 hrs by agar dilution method", "format": "functional", "outline": "as §2"}, "Streptococcus pneumoniae [13]": {"system": "Streptococcus pneumoniae", "test": "Antimicrobial activity against Streptococcus pneumoniae 6 constitutively expressing ermB after 20 hrs by agar dilution method", "format": "functional", "details": "Streptococcus pneumoniae, 20 h; read-out: MIC", "outline": "as §1"}, "Streptococcus pneumoniae [14]": {"system": "Streptococcus pneumoniae", "test": "Antimicrobial activity against drug-susceptible Streptococcus pneumoniae 3 after 20 hrs by agar dilution method", "format": "functional", "details": "Streptococcus pneumoniae, 20 h; read-out: MIC", "outline": "as §1"}, "Streptococcus pyogenes [15]": {"system": "Streptococcus pyogenes", "test": "Antimicrobial activity against drug-susceptible Streptococcus pyogenes 1 after 20 hrs by agar dilution method", "format": "functional", "outline": "as §1"}, "Streptococcus pyogenes [16]": {"system": "Streptococcus pyogenes", "test": "Antimicrobial activity against Streptococcus pyogenes 2 constitutively expressing ermB after 20 hrs by agar dilution method", "format": "functional", "outline": "as §1"}, "Streptococcus pneumoniae [17]": {"system": "Streptococcus pneumoniae", "test": "Antimicrobial activity against Streptococcus pneumoniae 4 constitutively expressing ermB after 20 hrs by agar dilution method", "format": "functional", "details": "Streptococcus pneumoniae, 20 h; read-out: MIC", "outline": "as §1"}, "Streptococcus pneumoniae [18]": {"system": "Streptococcus pneumoniae", "test": "Antimicrobial activity against Streptococcus pneumoniae 8 expressing inducible ermB after 20 hrs by agar dilution method", "format": "functional", "outline": "as §1"}, "Haemophilus influenzae [19]": {"system": "Haemophilus influenzae", "test": "Antimicrobial activity against drug-susceptible Haemophilus influenzae 3 after 20 hrs by agar dilution method", "format": "functional", "outline": "as §1"}, "Streptococcus pneumoniae [20]": {"system": "Streptococcus pneumoniae", "test": "Antimicrobial activity against Streptococcus pneumoniae 9 expressing mefA after 20 hrs by agar dilution method", "format": "functional", "details": "Streptococcus pneumoniae, 20 h; read-out: MIC", "outline": "as §1"}, "Moraxella catarrhalis [21]": {"system": "Moraxella catarrhalis", "test": "Antimicrobial activity against drug-susceptible Moraxella catarrhalis 2 after 20 hrs by agar dilution method", "format": "functional", "outline": "as §1"}, "Staphylococcus aureus [22]": {"system": "Staphylococcus aureus", "test": "Antimicrobial activity against drug-susceptible Staphylococcus aureus 209P JC-1 after 20 hrs by agar dilution method", "format": "functional", "outline": "as §2"}, "Staphylococcus aureus [23]": {"system": "Staphylococcus aureus", "test": "Antimicrobial activity against drug-susceptible Staphylococcus aureus 2 after 20 hrs by agar dilution method", "format": "functional", "outline": "as §2"}, "Streptococcus pneumoniae [24]": {"system": "Streptococcus pneumoniae", "test": "Antimicrobial activity against drug-susceptible Streptococcus pneumoniae 2 after 20 hrs by agar dilution method", "format": "functional", "outline": "as §1"}, "Staphylococcus aureus [25]": {"system": "Staphylococcus aureus", "test": "Antimicrobial activity against Staphylococcus aureus 5 expressing inducible ermB after 20 hrs by agar dilution method", "format": "functional", "outline": "as §2"}, "Staphylococcus aureus [26]": {"system": "Staphylococcus aureus", "test": "Antimicrobial activity against Staphylococcus aureus 6 expressing inducible ermC after 20 hrs by agar dilution method"}, "[27]": {"details": "Haemophilus influenzae, 20 h, read-out: MIC"}, "[28]": {"details": "Streptococcus pyogenes, 20 h, read-out: MIC"}, "[29]": {"details": "Streptococcus pneumoniae, 20 h, read-out: MIC"}, "[30]": {"details": "Moraxella catarrhalis, 20 h, read-out: MIC"}, "[31]": {"details": "Staphylococcus aureus, 20 h, read-out: MIC"}}, "data": [{"smiles": "CCOC(=O)[C@H]1[C@H](C)O[C@@H](O[C@H]2[C@H](N(C)C)[C@@H](O)[C@H](O[C@H]3[C@@H](CC=O)C[C@@H](C)[C@@H](O)CN(C)CCC[C@H](C/C=C/c4cccnc4)OC(=O)C[C@@H](OC(=O)CC)[C@@H]3OC)O[C@@H]2C)C[C@@]1(C)O", "values": [{"measurement": "MIC", "setting": "Haemophilus influenzae [1]; [27]", "result": 32, "unit": "µg/mL"}, {"measurement": "MIC", "setting": "Haemophilus influenzae [2]; [27]", "result": 2, "unit": "µg/mL"}, {"measurement": "MIC", "setting": "Streptococcus pyogenes [3]; [28]", "result": 0.5, "unit": "µg/mL"}, {"measurement": "MIC", "setting": "Staphylococcus aureus [4]", "result": "> 128", "unit": "µg/mL"}, {"measurement": "MIC", "setting": "Streptococcus pneumoniae [5]; [29]", "result": 32, "unit": "µg/mL"}, {"measurement": "MIC", "setting": "Streptococcus pneumoniae [6]", "result": 0.03, "unit": "µg/mL"}, {"measurement": "MIC", "setting": "Staphylococcus aureus [7]", "result": 0.5, "unit": "µg/mL"}, {"measurement": "MIC", "setting": "Haemophilus influenzae [8]; [27]", "result": 16, "unit": "µg/mL"}, {"measurement": "MIC", "setting": "Streptococcus pneumoniae [9]", "result": "> 128", "unit": "µg/mL"}, {"measurement": "MIC", "setting": "Moraxella catarrhalis [10]; [30]", "result": 1, "unit": "µg/mL"}, {"measurement": "MIC", "setting": "Streptococcus pneumoniae [11]; [29]", "result": 0.015, "unit": "µg/mL"}, {"measurement": "MIC", "setting": "Staphylococcus aureus [12]; [31]", "result": 0.25, "unit": "µg/mL"}, {"measurement": "MIC", "setting": "Streptococcus pneumoniae [13]", "result": "> 128", "unit": "µg/mL"}, {"measurement": "MIC", "setting": "Streptococcus pneumoniae [14]", "result": 0.03, "unit": "µg/mL"}, {"measurement": "MIC", "setting": "Streptococcus pyogenes [15]; [28]", "result": 0.06, "unit": "µg/mL"}, {"measurement": "MIC", "setting": "Streptococcus pyogenes [16]", "result": "> 128", "unit": "µg/mL"}, {"measurement": "MIC", "setting": "Streptococcus pneumoniae [17]", "result": "> 128", "unit": "µg/mL"}, {"measurement": "MIC", "setting": "Streptococcus pneumoniae [18]; [29]", "result": 32, "unit": "µg/mL"}, {"measurement": "MIC", "setting": "Haemophilus influenzae [19]; [27]", "result": 8, "unit": "µg/mL"}, {"measurement": "MIC", "setting": "Streptococcus pneumoniae [20]", "result": 0.03, "unit": "µg/mL"}, {"measurement": "MIC", "setting": "Moraxella catarrhalis [21]; [30]", "result": 1, "unit": "µg/mL"}, {"measurement": "MIC", "setting": "Staphylococcus aureus [22]; Staphylococcus aureus, 209P, 20 h, read-out: MIC", "result": 0.5, "unit": "µg/mL"}, {"measurement": "MIC", "setting": "Staphylococcus aureus [23]; [31]", "result": 1, "unit": "µg/mL"}, {"measurement": "MIC", "setting": "Streptococcus pneumoniae [24]; [29]", "result": 0.03, "unit": "µg/mL"}, {"measurement": "MIC", "setting": "Staphylococcus aureus [25]; [31]", "result": 0.25, "unit": "µg/mL"}]}, {"smiles": "CCOC(=O)[C@H]1[C@H](C)O[C@@H](O[C@H]2[C@H](N(C)C)[C@@H](O)[C@H](O[C@H]3[C@@H](CC=O)C[C@@H](C)[C@@H](O)CN(CCCCc4ccccc4)CCC(C)NC(=O)C[C@@H](OC(=O)CC)[C@@H]3OC)O[C@@H]2C)C[C@@]1(C)OC(C)=O", "note": "(stereo in doubt; form 2)", "values": [{"measurement": "MIC", "setting": "Haemophilus influenzae [1]", "result": 32, "unit": "µg/mL"}, {"measurement": "MIC", "setting": "Haemophilus influenzae [2]", "result": 1, "unit": "µg/mL"}, {"measurement": "MIC", "setting": "Streptococcus pyogenes [3]", "result": 0.25, "unit": "µg/mL"}, {"measurement": "MIC", "setting": "Streptococcus pneumoniae [5]", "result": 32, "unit": "µg/mL"}, {"measurement": "MIC", "setting": "Haemophilus influenzae [8]", "result": 8, "unit": "µg/mL"}, {"measurement": "MIC", "setting": "Moraxella catarrhalis [10]", "result": 0.13, "unit": "µg/mL"}, {"measurement": "MIC", "setting": "Streptococcus pneumoniae [11]", "result": 0.13, "unit": "µg/mL"}, {"measurement": "MIC", "setting": "Staphylococcus aureus [12]", "result": 0.25, "unit": "µg/mL"}, {"measurement": "MIC", "setting": "Streptococcus pyogenes [15]", "result": 0.06, "unit": "µg/mL"}, {"measurement": "MIC", "setting": "Staphylococcus aureus [26]", "result": 0.5, "unit": "µg/mL"}, {"measurement": "MIC", "setting": "Streptococcus pneumoniae [18]", "result": 32, "unit": "µg/mL"}, {"measurement": "MIC", "setting": "Haemophilus influenzae [19]", "result": 8, "unit": "µg/mL"}, {"measurement": "MIC", "setting": "Moraxella catarrhalis [21]", "result": 0.25, "unit": "µg/mL"}, {"measurement": "MIC", "setting": "Staphylococcus aureus [22]", "result": 0.25, "unit": "µg/mL"}, {"measurement": "MIC", "setting": "Staphylococcus aureus [23]", "result": 1, "unit": "µg/mL"}, {"measurement": "MIC", "setting": "Streptococcus pneumoniae [24]", "result": 0.25, "unit": "µg/mL"}, {"measurement": "MIC", "setting": "Staphylococcus aureus [25]", "result": 0.25, "unit": "µg/mL"}]}]}
